According to ChEMBL document CHEMBL1154090, “Synthesis, spectral and biological evaluation of some new thiazolidinones and thiazoles based on t-3-alkyl-r-2,c-6-diarylpiperidin-4-ones” (2009):
≈ marks a conversion by molar mass, not a printed value.

What was measured:
[1] = system: Candida albicans; assay: Antifungal activity against Candida albicans by broth microdilution method; format: functional
[2] = system: Mycobacterium tuberculosis; assay: Antimycobacterial activity against Mycobacterium tuberculosis H37Rv ATCC 27294 by BACTEC radiometric respiratory technique; format: functional
Outline: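 Compounds prepared as DMSO solutions and tested over 256 to 1 µg/ml, with isoniazid and rifampicin as reference drugs.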

[3] = system: Aspergillus flavus; assay: Antifungal activity against Aspergillus flavus by broth microdilution method; format: functional
[4] = system: Escherichia coli; assay: Antibacterial activity against Escherichia coli by broth microdilution method; format: functional
[5] = system: Staphylococcus aureus; assay: Antibacterial activity against Staphylococcus aureus by broth microdilution method; format: functional
[6] = system: Rhizopus sp; assay: Antifungal activity against Rhizopus sp. by broth microdilution method
[7] = system: Klebsiella pneumoniae; assay: Antibacterial activity against Klebsiella pneumoniae by broth microdilution method; format: functional
[8] = system: Mycobacterium tuberculosis; assay: Ratio of rifampicin MIC to drug MIC for Mycobacterium tuberculosis H37Rv ATCC 27294; format: functional
[9] = system: Rhizopus; assay: Ratio of amphotericin B MIC to drug MIC for Rhizopus sp.; format: functional
[10] = system: Mycobacterium tuberculosis; assay: Ratio of isoniazid MIC to drug MIC for Mycobacterium tuberculosis H37Rv ATCC 27294; format: functional
[11] = system: Klebsiella pneumoniae; assay: Ratio of ciprofloxacin MIC to drug MIC for Klebsiella pneumoniae; format: functional
[12] = system: Staphylococcus aureus; assay: Ratio of ciprofloxacin MIC to drug MIC for Staphylococcus aureus; format: functional

CCOC(=O)Cc1csc(N/N=C2\CC(c3ccc(Cl)cc3)NC(c3ccc(Cl)cc3)C2C)n1 (stereo not given)
MIC [1]: > 256 µg/mL
MIC [2]: > 256 µg/mL
MIC [3]: 64 µg/mL (≈ 124 µM)
MIC [4]: 64 µg/mL (≈ 124 µM)
MIC [5]: 32 µg/mL (≈ 61.8 µM)
MIC [6]: 128 µg/mL (≈ 247 µM)
MIC [7]: 128 µg/mL (≈ 247 µM)

CCC1/C(=N/N=C2\NC(=O)CS2)CC(c2ccccc2)NC1c1ccccc1 (stereo not given)
MIC [1]: 256 µg/mL (≈ 652 µM)
MIC [2]: > 256 µg/mL
MIC [3]: > 256 µg/mL
MIC [4]: > 256 µg/mL
MIC [5]: 128 µg/mL (≈ 326 µM)
MIC [6]: > 256 µg/mL
MIC [7]: > 256 µg/mL

CCOC(=O)Cc1csc(N/N=C2\CC(c3ccccc3)N(C)C(c3ccccc3)C2C)n1 (stereo not given)
MIC [1]: 256 µg/mL (≈ 553 µM)
MIC [2]: 16 µg/mL (≈ 34.6 µM)
Ratio [8]: 200
MIC [3]: 64 µg/mL (≈ 138 µM)
MIC [4]: 128 µg/mL (≈ 277 µM)
Ratio [9]: 1
MIC [5]: 16 µg/mL (≈ 34.6 µM)
MIC [6]: 8 µg/mL (≈ 17.3 µM)
MIC [7]: 32 µg/mL (≈ 69.2 µM)
Ratio [10]: 1.56

CCOC(=O)Cc1csc(N/N=C2\CC(c3ccc(OC)cc3)NC(c3ccc(OC)cc3)C2C)n1 (stereo not given)
MIC [1]: > 256 µg/mL
MIC [2]: 16 µg/mL (≈ 31.5 µM)
Ratio [8]: 200
MIC [3]: > 256 µg/mL
MIC [4]: 128 µg/mL (≈ 252 µM)
MIC [5]: 64 µg/mL (≈ 126 µM)
MIC [6]: 256 µg/mL (≈ 503 µM)
MIC [7]: 256 µg/mL (≈ 503 µM)
Ratio [10]: 1.56

Cc1ccc(C2C/C(=N\N=C3/NC(=O)CS3)C(C)C(c3ccc(C)cc3)N2)cc1 (stereo not given)
MIC [1]: > 256 µg/mL
MIC [2]: 64 µg/mL (≈ 157 µM)
Ratio [8]: 50
MIC [3]: 128 µg/mL (≈ 315 µM)
MIC [4]: 128 µg/mL (≈ 315 µM)
MIC [5]: 64 µg/mL (≈ 157 µM)
MIC [6]: 256 µg/mL (≈ 630 µM)
MIC [7]: 256 µg/mL (≈ 630 µM)
Ratio [10]: 0.39

CCOC(=O)Cc1csc(N/N=C2\CC(c3ccc(Br)cc3)NC(c3ccc(Br)cc3)C2C)n1 (stereo not given)
MIC [1]: 8 µg/mL (≈ 13.2 µM)
MIC [2]: > 256 µg/mL
MIC [3]: 32 µg/mL (≈ 52.8 µM)
MIC [4]: 4 µg/mL (≈ 6.6 µM)
MIC [5]: 16 µg/mL (≈ 26.4 µM)
MIC [6]: 256 µg/mL (≈ 422 µM)
MIC [7]: 8 µg/mL (≈ 13.2 µM)

CCOC(=O)Cc1csc(N/N=C2\CC(c3ccc(C)cc3)NC(c3ccc(C)cc3)C2C)n1 (stereo not given)
MIC [1]: > 256 µg/mL
MIC [2]: > 256 µg/mL
MIC [3]: > 256 µg/mL
MIC [4]: 128 µg/mL (≈ 269 µM)
MIC [5]: > 256 µg/mL
MIC [6]: 128 µg/mL (≈ 269 µM)
MIC [7]: 256 µg/mL (≈ 537 µM)

CCOC(=O)Cc1csc(N/N=C2\CC(c3ccc(F)cc3)NC(c3ccc(F)cc3)C2C)n1 (stereo not given)
MIC [1]: 128 µg/mL (≈ 264 µM)
MIC [2]: 16 µg/mL (≈ 33 µM)
Ratio [8]: 200
MIC [3]: 32 µg/mL (≈ 66 µM)
MIC [4]: 32 µg/mL (≈ 66 µM)
MIC [5]: 16 µg/mL (≈ 33 µM)
MIC [6]: 16 µg/mL (≈ 33 µM)
MIC [7]: 64 µg/mL (≈ 132 µM)
Ratio [10]: 1.56

CCOC(=O)Cc1csc(N/N=C2\CC(c3ccccc3)NC(c3ccccc3)C2C)n1 (stereo not given)
MIC [1]: > 256 µg/mL
MIC [2]: 64 µg/mL (≈ 143 µM)
Ratio [8]: 50
MIC [3]: 256 µg/mL (≈ 571 µM)
MIC [4]: 128 µg/mL (≈ 285 µM)
MIC [5]: > 256 µg/mL
MIC [6]: > 256 µg/mL
MIC [7]: > 256 µg/mL
Ratio [10]: 0.39

CCOC(=O)Cc1csc(N/N=C2\CC(c3ccccc3)NC(c3ccccc3)C2CC)n1 (stereo not given)
MIC [1]: > 256 µg/mL
MIC [2]: > 256 µg/mL
MIC [3]: > 256 µg/mL
MIC [4]: > 256 µg/mL
MIC [5]: 128 µg/mL (≈ 277 µM)
MIC [6]: 256 µg/mL (≈ 553 µM)
MIC [7]: > 256 µg/mL

CC1/C(=N/N=C2\NC(=O)CS2)CC(c2ccc(F)cc2)NC1c1ccc(F)cc1 (stereo not given)
MIC [1]: 16 µg/mL (≈ 38.6 µM)
MIC [2]: 128 µg/mL (≈ 309 µM)
Ratio [11]: 2
Ratio [8]: 25
MIC [3]: 8 µg/mL (≈ 19.3 µM)
MIC [4]: 32 µg/mL (≈ 77.2 µM)
MIC [5]: 4 µg/mL (≈ 9.65 µM)
MIC [6]: 16 µg/mL (≈ 38.6 µM)
MIC [7]: 4 µg/mL (≈ 9.65 µM)
Ratio [12]: 1
Ratio [10]: 0.19

CC1/C(=N/N=C2\NC(=O)CS2)CC(c2ccccc2)N(C)C1c1ccccc1 (stereo not given)
MIC [1]: 64 µg/mL (≈ 163 µM)
MIC [2]: 16 µg/mL (≈ 40.8 µM)
Ratio [8]: 200
MIC [3]: 64 µg/mL (≈ 163 µM)
MIC [4]: 128 µg/mL (≈ 326 µM)
Ratio [9]: 1
MIC [5]: 16 µg/mL (≈ 40.8 µM)
MIC [6]: 8 µg/mL (≈ 20.4 µM)
MIC [7]: 64 µg/mL (≈ 163 µM)
Ratio [10]: 1.56

COc1ccc(C2C/C(=N\N=C3/NC(=O)CS3)C(C)C(c3ccc(OC)cc3)N2)cc1 (stereo not given)
MIC [1]: 64 µg/mL (≈ 146 µM)
MIC [2]: 32 µg/mL (≈ 73 µM)
Ratio [8]: 100
MIC [3]: 128 µg/mL (≈ 292 µM)
MIC [4]: 32 µg/mL (≈ 73 µM)
MIC [5]: 32 µg/mL (≈ 73 µM)
MIC [6]: 128 µg/mL (≈ 292 µM)
MIC [7]: 64 µg/mL (≈ 146 µM)
Ratio [10]: 0.78

CC1/C(=N/N=C2\NC(=O)CS2)CC(c2ccc(Br)cc2)NC1c1ccc(Br)cc1 (stereo not given)
MIC [1]: 64 µg/mL (≈ 119 µM)
MIC [2]: 16 µg/mL (≈ 29.8 µM)
Ratio [8]: 200
MIC [3]: 32 µg/mL (≈ 59.7 µM)
MIC [4]: 16 µg/mL (≈ 29.8 µM)
MIC [5]: 8 µg/mL (≈ 14.9 µM)
MIC [6]: 16 µg/mL (≈ 29.8 µM)
MIC [7]: 8 µg/mL (≈ 14.9 µM)
Ratio [10]: 1.56

CC1/C(=N/N=C2\NC(=O)CS2)CC(c2ccccc2)NC1c1ccccc1 (stereo not given)
MIC [1]: > 256 µg/mL
MIC [2]: 64 µg/mL (≈ 169 µM)
Ratio [8]: 50
MIC [3]: 64 µg/mL (≈ 169 µM)
MIC [4]: 256 µg/mL (≈ 676 µM)
MIC [5]: 64 µg/mL (≈ 169 µM)
MIC [6]: > 256 µg/mL
MIC [7]: 64 µg/mL (≈ 169 µM)
Ratio [10]: 0.39

CC1/C(=N/N=C2\NC(=O)CS2)CC(c2ccc(Cl)cc2)NC1c1ccc(Cl)cc1 (stereo not given)
MIC [1]: 128 µg/mL (≈ 286 µM)
MIC [2]: 16 µg/mL (≈ 35.8 µM)
Ratio [8]: 200
MIC [3]: 128 µg/mL (≈ 286 µM)
MIC [4]: 128 µg/mL (≈ 286 µM)
MIC [5]: 8 µg/mL (≈ 17.9 µM)
MIC [6]: 256 µg/mL (≈ 572 µM)
MIC [7]: 128 µg/mL (≈ 286 µM)
Ratio [10]: 1.56

C[C@@H]1[C@H](O)[C@@H](C)/C=C/C=C/C=C/C=C/C=C/C=C/C=C/[C@H](O[C@@H]2O[C@H](C)[C@@H](O)[C@H](N)[C@@H]2O)C[C@@H]2O[C@](O)(C[C@@H](O)C[C@@H](O)[C@H](O)CC[C@@H](O)C[C@@H](O)CC(=O)O[C@H]1C)C[C@H](O)[C@H]2C(=O)O [AMPHOTERICIN B]
MIC [1]: 8 µg/mL (≈ 8.66 µM)
MIC [3]: 8 µg/mL (≈ 8.66 µM)
MIC [6]: 16 µg/mL (≈ 17.3 µM)

O=C(O)c1cn(C2CC2)c2cc(N3CCNCC3)c(F)cc2c1=O [CIPROFLOXACIN]
MIC [5]: 8 µg/mL (≈ 24.1 µM)
MIC [7]: 16 µg/mL (≈ 48.3 µM)

NNC(=O)c1ccncc1 [ISONIAZID]
MIC [2]: 0.25 µg/mL (≈ 1.82 µM)

CO[C@H]1/C=C/O[C@@]2(C)Oc3c(C)c(O)c4c(O)c(c(/C=N/N5CCN(C)CC5)c(O)c4c3C2=O)NC(=O)/C(C)=C\C=C\[C@H](C)[C@H](O)[C@@H](C)[C@@H](O)[C@@H](C)[C@H](OC(C)=O)[C@@H]1C [RIFAMPIN]
MIC [2]: 32 µg/mL (≈ 38.9 µM)
